Results from ChEMBL document CHEMBL2440054, “Largazole Arrests Cell Cycle at G1 Phase and Triggers Proteasomal Degradation of E2F1 in Lung Cancer Cells” (ACS Med Chem Lett, 2013).
Activity calls are given as the source filed them. The rule behind the calls is not given here.

How the values were obtained:
A549 [1] = assay: Downregulation of p21 protein expression in human A549 cells at 0.1 uM after 4 hrs by Western blotting analysis in presence of protein synthesis inhibitor cycloheximide; type: functional, cell-based
[2] = target: Transcription factor E2F1 (Homo sapiens) (UniProt Q01094); assay: Induction of E2F1 ubiquitination in human A549 cells at 0.1 uM after 8 hrs by immunoprecipitation and Western blotting analysis; type: cell-based
Transcription factor E2F1 (Homo sapiens), sequence (Q01094 whole entry): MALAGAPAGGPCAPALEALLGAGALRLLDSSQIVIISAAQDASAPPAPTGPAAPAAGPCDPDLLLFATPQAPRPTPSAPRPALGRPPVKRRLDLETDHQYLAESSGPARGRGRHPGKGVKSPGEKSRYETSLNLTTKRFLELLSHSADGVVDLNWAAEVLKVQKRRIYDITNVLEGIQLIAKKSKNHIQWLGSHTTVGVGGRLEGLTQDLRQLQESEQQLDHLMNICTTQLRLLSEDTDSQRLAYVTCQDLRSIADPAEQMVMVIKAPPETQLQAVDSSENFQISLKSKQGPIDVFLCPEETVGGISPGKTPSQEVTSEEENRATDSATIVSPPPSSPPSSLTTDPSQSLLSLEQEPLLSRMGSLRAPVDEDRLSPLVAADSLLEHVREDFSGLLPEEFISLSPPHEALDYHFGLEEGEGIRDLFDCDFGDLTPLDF
Procedure, shortened: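 Lysates of A549 cells given 0.1 μM largazole for 8 h were immunoprecipitated with anti-E2F1 and probed by Western blot with anti-ubiquitin.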

[3] = target: Transcription factor E2F1 (Homo sapiens) (UniProt Q01094); assay: Induction of E2F1 degradation in human A549 cells at 0.1 uM after 12 hrs by Western blotting analysis in presence of proteasome inhibitor bortezomib; type: cell-based
Procedure, shortened: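 A549 cells pretreated 2 h with bortezomib (100 nM) or MG-132 (10 μM), then given largazole 0.1 μM for a further 12 h. Lysates Western blotted for E2F1.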

A549 [4] = assay: Downregulation of E2F1 protein expression in human A549 cells at 0.1 uM by Western blotting analysis; type: functional, cell-based; settings: TDE = time-dependent effect
Procedure, shortened: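 A549 cells treated with 0.1 μM largazole over a time course, or with a range of concentrations for 12 h. Lysates Western blotted for E2F1.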

[5] = target: Transcription factor E2F1 (Homo sapiens) (UniProt Q01094); assay: Inhibition of E2F1 in human A549 cells assessed as downregulation of PCNA gene expression at 0.1 uM after 6 to 36 hrs by RT-PCR analysis; type: cell-based
Procedure, shortened: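 A549 cells given 0.1 μM over a time course. RNA extracted and RT-PCR run with gene-specific primers. Bands quantified by densitometry and normalized to GAPDH.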

A549 [6] = assay: Downregulation of p21 protein expression in human A549 cells at 0.1 uM after 1 hr by Western blotting analysis in presence of protein synthesis inhibitor cycloheximide; type: functional, cell-based
A549 [7] = assay: Induction of apoptosis in human A549 cells assessed as downregulation of pro-caspase-9 protein expression at 0.1 uM after 48 hrs by Western blotting analysis; type: functional, cell-based
Procedure, shortened: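 A549 cells given largazole 0.1 μM for indicated times, lysed, and Western blotted for pro-/cleaved caspase-9, caspase-8, pro-/active caspase-3 and PARP.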

A549 [8] = assay: Induction of apoptosis in human A549 cells at 0.3 to 1 uM after 48 hrs by Annexin V and propidium iodide staining-based flow cytometric analysis relative to control; type: functional
Procedure, shortened: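 A549 cells treated for 48 h at 0.3 to 1 μM, stained with Annexin V/PI and analysed by flow cytometry for the apoptotic fraction.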

NCI-H460 [9] = assay: Cell cycle arrest in human NCI-H460 cells assessed as accumulation at G1 phase at 0.1 uM after 24 hrs by propidium iodide staining-based flow cytometric analysis (reference value: 58.9%); type: functional
NCI-H460 [10] = assay: Cell cycle arrest in human NCI-H460 cells assessed as accumulation at G1 phase at 0.06 uM after 24 hrs by propidium iodide staining-based flow cytometric analysis (reference value: 58.9%); type: functional
A549 [11] = assay: Cell cycle arrest in human A549 cells assessed as accumulation at S phase at 0.1 uM after 24 hrs by propidium iodide staining-based flow cytometric analysis (reference value: 48%); type: functional
A549 [12] = assay: Cell cycle arrest in human A549 cells assessed as accumulation at S phase at 0.06 uM after 24 hrs by propidium iodide staining-based flow cytometric analysis (reference value: 48%); type: functional
NCI-H460 [13] = assay: Growth inhibition of human NCI-H460 cells at 0.1 uM after 24 to 48 hrs by trypan blue exclusion assay; type: functional, cell-based
Procedure, shortened: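 Cells treated with largazole for indicated times. Viability evaluated by trypan blue exclusion.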

A549 [14] = assay: Cytotoxicity against human A549 cells assessed as inhibition of colony formation pretreated for 24 hrs followed by seeding measured after 10 days by clonogenic assay; type: functional, cell-based
Procedure, shortened: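 Soft-agar clonogenic assay. Cells pretreated 24 h with largazole or DMSO, then seeded in 0.3% soft agar upper layer over 0.6% soft agar lower layer. Colonies counted by microscope after 10 days. Mean ± SD of three independent experiments.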

[15] = Cytotoxicity against human H466 cells after 48 hrs by CCK-8 assay; type: functional, cell-based; settings: H466, 48 h
Procedure, shortened: (§1)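 Cells treated with a range of largazole concentrations for 48 h. Proliferation read by CCK-8 assay; IC50 derived from the concentration series.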

NCI-H460 [16] = assay: Cytotoxicity against human NCI-H460 cells after 48 hrs by CCK-8 assay; type: functional, cell-based; settings: NCI-H460, 48 h; procedure, shortened: as §1
A549 [17] = assay: Cytotoxicity against human A549 cells after 48 hrs by CCK-8 assay; type: functional, cell-based; settings: A549, 48 h; procedure, shortened: as §1
NCI-H1975 = assay: Cytotoxicity against human NCI-H1975 cells after 48 hrs by CCK-8 assay; type: functional, cell-based; settings: NCI-H1975, 48 h; procedure, shortened: as §1
[18] = target: Transcription factor E2F1 (Homo sapiens) (UniProt Q01094); assay: Induction of E2F1 degradation in human NCI-H460 cells at 0.1 uM after 12 to 24 hrs by Western blotting analysis; type: cell-based
Procedure, shortened: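 Each cell line (16-HBE, 95D, L78, H1975, H460) treated with 0.1 μM largazole for indicated times. Lysates Western blotted for E2F1.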

[19] = target: Histone deacetylase 1 (Homo sapiens) (UniProt Q13547); settings: A549, 0.1 uM
Histone deacetylase 1 (Homo sapiens), sequence (Q13547 whole entry): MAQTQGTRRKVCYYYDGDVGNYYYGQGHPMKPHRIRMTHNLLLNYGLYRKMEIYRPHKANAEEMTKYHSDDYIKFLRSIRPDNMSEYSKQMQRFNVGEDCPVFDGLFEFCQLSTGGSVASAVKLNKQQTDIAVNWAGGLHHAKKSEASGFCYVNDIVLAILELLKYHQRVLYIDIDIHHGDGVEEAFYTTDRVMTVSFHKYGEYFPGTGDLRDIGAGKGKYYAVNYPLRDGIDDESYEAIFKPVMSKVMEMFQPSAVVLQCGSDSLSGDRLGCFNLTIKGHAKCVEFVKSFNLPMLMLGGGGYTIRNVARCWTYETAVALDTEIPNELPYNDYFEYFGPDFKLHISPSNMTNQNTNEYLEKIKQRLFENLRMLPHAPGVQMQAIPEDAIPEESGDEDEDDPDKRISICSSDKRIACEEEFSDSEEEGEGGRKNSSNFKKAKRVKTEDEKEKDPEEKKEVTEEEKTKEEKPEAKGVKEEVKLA

[20] = target: Histone deacetylase 1 (Homo sapiens) (UniProt Q13547); settings: 16HBE, 0.1 uM
[21] = target: Histone deacetylase 1 (Homo sapiens) (UniProt Q13547); settings: NCI-H1975, 0.1 uM
[22] = target: Histone deacetylase 1 (Homo sapiens) (UniProt Q13547); settings: A549, 0.1 uM; remark: listed apart in the source

## CCCCCCCC(=O)SCC/C=C/[C@@H]1CC(=O)NCc2nc(cs2)C2=N[C@@](C)(CS2)C(=O)N[C@@H](C(C)C)C(=O)O1 [LARGAZOLE]
A549 [1]
  Activity: Active
[2]
  Activity: Active
[3]
  Activity: inactive
A549 [4]
  Activity: tde
[5]
  inhibition: Active
A549 [6]
  Activity: inactive
A549 [7]
  Activity: Active
A549 [8]
  Activity: <=70%
NCI-H460 [9]
  Activity: 84.1%
NCI-H460 [10]
  Activity: 78.8%
A549 [11]
  Activity: 8.5%
A549 [12]
  Activity: 6.5%
NCI-H460 [13]
  growth inhibition (GI): Active
A549 [14]
  inhibition: Dose-dependent effect
[15]
  IC50: 520 nM
NCI-H460 [16]
  IC50: 120 nM
A549 [17]
  IC50: 77 nM
NCI-H1975
  IC50: 83 nM
[18]
  Activity: Active
[19]
  inhibition: Active
[20]
  inhibition: Active
[21]
  inhibition: Active
[22]
  inhibition: Active
